Experimental data: ChEMBL document CHEMBL1154220, “Inhibitors of aldose reductase and formation of advanced glycation end-products in moutan cortex (Paeonia suffruticosa)” (J Nat Prod, 2009)
pIC50: −log10 of the molar value.

Key:
[1] = biological target: Aldo-keto reductase family 1 member B1 (Rattus norvegicus, UniProt P07943); assay: Inhibition of Sprague-Dawley rat lens aldose reductase by spectrofluorimetry; format: single protein
How it was run: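 Crude enzyme: supernatant of lenses from 8-week-old rats (250-280 g), homogenized in 135 mM Na/K phosphate pH 7.0 with 0.5 mM PMSF and 10 mM 2-mercaptoethanol, spun 14 000 rpm 30 min. NADP converted to fluorophore with NaOH/imidazole at 60 °C for 10 min, read ex 360/em 460 nm. IC50 from dose-response curves, triplicate, mean ± SE.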

[2] = Inhibition of advanced glycation end product formation after 14 day in phosphate buffer at pH7.4 by spectrofluorimetry; format: physicochemical
How it was run: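 BSA (10 mg/mL stock) in 50 mM phosphate pH 7.4 with 0.02% sodium azide, plus 0.2 M fructose and glucose, incubated with serially diluted samples at 37 °C for 14 days in screw-cap tubes. Aminoguanidine served as reference. Fluorescence read at ex 350/em 450 nm. IC50 from dose-response curves, triplicate, mean ± SE.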

| SMILES | pIC50 [1] | pIC50 [2] |
| --- | --- | --- |
| CCCCO[C@]12C[C@]3(C)OC(O1)[C@]1(COC(=O)c4ccccc4)[C@@H]2C[C@@]31O[C@@H]1O[C@H](CO)[C@@H](O)[C@H](O)[C@H]1O | 4.44 | 4.97 |
| CO[C@H]1O[C@@]2(C)CC(=O)[C@H]3C[C@]2(O[C@@H]2O[C@H](COC(=O)c4ccccc4)[C@@H](O)[C@H](O)[C@H]2O)[C@]13COC(=O)c1ccccc1 | < 4.30 | < 3.30 |
| C[C@@]12C[C@@]3(O)OC(O1)[C@]1(COC(=O)c4ccc(O)cc4)[C@@H]3C[C@@]21O[C@H]1O[C@H](COC(=O)c2ccccc2)[C@@H](O)[C@H](O)[C@H]1O | < 4.30 | < 3.30 |
| C[C@@]12C[C@@]3(O)OC(O1)[C@]1(COC(=O)c4ccc(O)cc4)[C@@H]3C[C@@]21O[C@@H]1O[C@H](COC(=O)c2ccccc2)[C@@H](O)[C@H](O)[C@H]1O | < 4.30 | < 3.30 |
| C=C1CC[C@]2(C(=O)O)CC[C@]3(C)C(=CC[C@@H]4[C@@]5(C)CC[C@H](O)[C@@](C)(CO)[C@@H]5CC[C@]43C)[C@@H]2C1 | 4.54 | < 3.30 |
| O=C(O)CC1(CC(=O)O)CCCC1 | 4.50 | – |
| C[C@@]12C[C@@]3(O)O[C@@H](O1)[C@]1(COC(=O)c4ccccc4)[C@@H]3C[C@]12O[C@@H]1O[C@H](COC(=O)c2ccccc2)[C@@H](O)[C@H](O)[C@H]1O [BENZOYLPAEONIFLORIN] | < 4.30 | < 3.30 |
| N=C(N)NN [PIMAGEDINE] | – | 2.99 |

Further lines, results first:

| pIC50 [1] | pIC50 [2] | SMILES |
| --- | --- | --- |
| < 4.30 | 3.75 | Cc1cc2c(cc1O)[C@@H](CO)CO2 |
| < 4.30 | < 3.30 | CO[C@@]12C[C@@H]3C(=O)[C@@](C)(C1)OC(O2)[C@H]3COC(=O)c1ccccc1 |
| 4.35 | 4.95 | C[C@@]12C[C@@]3(O)O[C@@H](O1)[C@]1(COC(=O)c4ccccc4)[C@@H]3C[C@]12O[C@@H]1O[C@H](COC(=O)c2cc(O)c(O)c(O)c2)[C@@H](O)[C@H](O)[C@H]1O [GALLOYLPAEONIFLORIN] |
| < 4.30 | < 3.30 | C[C@@]12C[C@@]3(O)OC(O1)[C@]1(COC(=O)c4ccccc4)[C@@H]3C[C@@]21O[C@@H]1O[C@H](COC(=O)c2ccc(O)cc2)[C@@H](O)[C@H](O)[C@H]1O [NUDANPINOSIDE H] |
| < 4.30 | < 3.30 | C[C@@]12C[C@@]3(O)O[C@@H](O1)[C@]1(COC(=O)c4ccc(O)cc4)[C@H]3C[C@@]12O[C@@H]1O[C@H](CO)[C@@H](O)[C@H](O)[C@H]1O [OXYPAEONIFLORIN] |
| < 4.30 | < 3.30 | C[C@@]12CC(=O)[C@H]3C[C@]1(O)O[C@H](O2)[C@@H]3COC(=O)c1ccccc1 [PAEONIFLORIGENONE] |
| < 4.30 | < 3.30 | C[C@@]12C[C@@]3(O)O[C@@H](O1)[C@]1(COC(=O)c4ccccc4)[C@H]3C[C@@]12O[C@@H]1O[C@H](CO)[C@@H](O)[C@H](O)[C@H]1O [PAEONIFLORIN] |
| < 4.30 | < 3.30 | COc1ccc(C(C)=O)c(O[C@@H]2O[C@H](CO[C@@H]3OC[C@H](O)[C@H](O)[C@H]3O)[C@@H](O)[C@H](O)[C@H]2O)c1 [PAEONOLIDE] |
| < 4.30 | < 3.30 | COc1ccc(C(C)=O)c(O)c1 [PAEONOL] |
| 4.94 | < 3.30 | CC1(C)[C@@H](O)CC[C@]2(C)[C@H]3C=CC4=C(O)C(=O)C(=O)[C@@]4(C)[C@]3(C)CC[C@@H]12 [PALBINONE] |
